In experiment [1] the target is Mu-type opioid receptor (Homo sapiens) (UniProt P35372). Kind of experiment: Ability to inhibit agonist-stimulated (DAMGO) [35S]GTP-gamma-S, binding, using cloned human Opioid receptor mu 1expressed in CHO cells. Type of experiment: functional, cell-based. An outline of the steps:
(§1)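 Agonist dose-response curves in [35S]GTPγS binding were run with and without one fixed concentration of test compound, with 10 μM GDP final. Ke = [L]/((A'/A)−1), where A' and A are agonist EC50 with and without antagonist. Mean ± SE from at least three independent experiments.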
In general terms: GTPγS resists hydrolysis and so accumulates on activated G proteins.

The target in experiment [2] is T1, Delta-type opioid receptor (Homo sapiens, UniProt P41143). Put plainly: Ability to inhibit agonist-stimulated (DPDPE) [35S]GTP-gamma-S, binding, using cloned human opioid receptor delta 1 expressed in CHO cells. Type of experiment: functional, cell-based. In short, it runs like this:
as §1

Experiment [3] concerns the target Opioid receptors; mu & delta (Homo sapiens) (UniProt P41143+P35372). Kind of experiment: Selectivity ratio of agonist stimulated [35S]GTP-gamma-S, binding in cloned human mu-opioid receptor versus delta-opioid receptor. It counts as functional.
Experiment [4] has as its target T1, Delta-type opioid receptor. Kind of experiment: Efficacy at cloned human opioid receptor delta 1, expressed as percent of basal binding.
In experiment [5] the target is T1, Delta-type opioid receptor. Kind of experiment: [3H]-Cl-DPDPE competition binding assay using human cloned opioid receptor delta 1.
The target in experiment [6] is T1, Delta-type opioid receptor. Kind of experiment: Inverse agonist potency at cloned human opioid receptor delta 1. It counts as functional.
For experiment [7], the target named is Kappa-type opioid receptor (Homo sapiens) (UniProt P41145). Put plainly: Ability to inhibit agonist-stimulated (U69,593) [35S]GTP-gamma-S, binding, using cloned human Opioid receptor kappa 1 expressed in CHO cells. Type of experiment: functional, cell-based. An outline of the steps:
as §1

For experiment [8], the target named is Opioid receptors; delta & kappa (Homo sapiens) (UniProt P41145+P41143). Put plainly: Selectivity ratio of agonist stimulated [35S]GTP-gamma-S, binding in cloned human kappa-opioid receptor versus delta-opioid receptor. Type of experiment: functional.
The target in experiment [9] is T1, Delta-type opioid receptor. Kind of experiment: Inverse agonist potency at cloned human delta-opioid receptor. Type of experiment: functional.
Experiment [10] addresses T1, Delta-type opioid receptor. Kind of experiment: Binding affinity towards opioid receptor delta 1 expressed in CHO cells was determined by using [3H]DPDPE as radioligand. It counts as cell-based.

Each structure is given as a SMILES string. Where a SMILES comes first, the peptide text is derived from it. [ ]: non-standard residue; d: D form. The star is where a group is joined. Tyr(Nα,Nα-allyl2) = C=CCN(CC=C)[C@@H](Cc1ccc(O)cc1)C(=O)*; Aib = CC(C)(N)C(=O)O

Data on six compounds can be found in ChEMBL document CHEMBL1148374 (J Med Chem, 2004).

T1 sequence (P41143 whole entry): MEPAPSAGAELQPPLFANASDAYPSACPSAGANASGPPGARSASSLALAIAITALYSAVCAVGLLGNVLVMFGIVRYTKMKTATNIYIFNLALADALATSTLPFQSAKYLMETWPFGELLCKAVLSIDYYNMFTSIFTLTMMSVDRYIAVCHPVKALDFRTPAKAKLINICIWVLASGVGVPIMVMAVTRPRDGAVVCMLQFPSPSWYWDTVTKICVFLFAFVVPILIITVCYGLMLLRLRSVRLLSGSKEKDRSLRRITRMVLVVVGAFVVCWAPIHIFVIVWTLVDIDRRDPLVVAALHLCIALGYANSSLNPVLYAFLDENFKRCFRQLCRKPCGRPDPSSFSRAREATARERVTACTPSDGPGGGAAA
Chain of Opioid receptors; delta & kappa (Homo sapiens) (P41143 whole entry, looked up): as the sequence (P41143 whole entry) above
Chain of Opioid receptors; delta & kappa (Homo sapiens) (P41145 whole entry, looked up): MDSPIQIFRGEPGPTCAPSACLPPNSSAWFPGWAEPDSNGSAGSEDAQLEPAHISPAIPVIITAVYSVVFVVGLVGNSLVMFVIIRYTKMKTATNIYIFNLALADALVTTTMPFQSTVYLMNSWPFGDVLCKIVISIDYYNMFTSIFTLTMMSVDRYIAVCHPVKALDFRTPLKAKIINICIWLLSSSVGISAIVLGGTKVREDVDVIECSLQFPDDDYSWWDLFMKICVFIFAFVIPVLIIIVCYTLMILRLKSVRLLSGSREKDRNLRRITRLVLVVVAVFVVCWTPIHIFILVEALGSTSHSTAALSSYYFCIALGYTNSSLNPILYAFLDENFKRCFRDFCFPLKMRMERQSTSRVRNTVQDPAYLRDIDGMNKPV
Chain of Kappa-type opioid receptor (Homo sapiens) (P41145 whole entry): as the sequence (P41145 whole entry, looked up) above
Chain of Mu-type opioid receptor (Homo sapiens) (P35372 whole entry): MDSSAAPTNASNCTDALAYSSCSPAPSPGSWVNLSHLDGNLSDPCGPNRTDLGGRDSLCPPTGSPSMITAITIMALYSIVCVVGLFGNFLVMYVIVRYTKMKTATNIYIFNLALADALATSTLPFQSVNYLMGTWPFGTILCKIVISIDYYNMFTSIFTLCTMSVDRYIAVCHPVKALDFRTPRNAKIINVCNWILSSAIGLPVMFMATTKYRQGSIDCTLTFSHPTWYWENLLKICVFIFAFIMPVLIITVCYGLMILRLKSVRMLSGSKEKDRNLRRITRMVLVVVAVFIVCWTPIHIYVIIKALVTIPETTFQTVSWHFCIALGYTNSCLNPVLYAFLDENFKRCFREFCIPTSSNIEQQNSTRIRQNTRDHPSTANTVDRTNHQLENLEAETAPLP
Chain of Opioid receptors; mu & delta (Homo sapiens) (P35372 whole entry, looked up): as the sequence (P35372 whole entry) above
Chain of Opioid receptors; mu & delta (Homo sapiens) (P41143 whole entry, looked up): as the sequence (P41143 whole entry) above

On to `CC1CN(CCCc2ccccc2)C2C[C@H](NC(=O)C3(c4ccccc4)CCCC3)CC1(c1cccc(O)c1)C2` (stereo partly drawn), for which the Ke in [1] worked out at 40.3 nM; in experiment [2], 4.24 nM; in experiment [7], 5.51 nM. Also, the Selectivity ratio in experiment [3] worked out at 9.5; in [8] it was 1.3. The Basal binding in experiment [4] came to 78%. In [5], the inhibitory constant (Ki) is 9.3 nM. In [6], the IC50 was 15.2 nM.

In [4], `Cc1ccccc1/C=C/CN1CC[C@@](C)(c2cccc(O)c2)[C@@H](C)C1` registered a Basal binding of 76%. In addition, in experiment [6], the IC50 is 2.8 nM.

`Oc1ccc2c3c1O[C@H]1c4[nH]c5ccccc5c4C[C@@]4(O)[C@@H](C2)N(CC2CC2)CC[C@]314`: the Ke in [1] turned out to be 33 nM; in experiment [2], 0.21 nM; in [7] it was 16.1 nM.

Regarding `CC1CN(CCCc2ccccc2)C2CC(NC(=O)C3(c4ccccc4)CCCC3)CC1(c1cccc(O)c1)C2` (racemic), the figures for the Ke in experiment [1], in experiment [2] and in [7] were 12.2 nM, 0.55 nM and 3.52 nM, respectively. Further, the figures for the Selectivity ratio in experiment [3] and in [8] were 22 and 6.4, respectively. In experiment [5], this compound showed a Ki of 2.1 nM. In addition, the IC50 in experiment [9] is 2.4 nM.

On to `CC1CN(CCCc2ccccc2)C2C[C@@H](NC(=O)C3(c4ccccc4)CCCC3)CC1(c1cccc(O)c1)C2` (single isomer, unassigned; (+)), for which the figures for the Ke in experiment [1], in [2] and in [7] were 8.7 nM, 0.15 nM and 17.9 nM, respectively. Also, the Selectivity ratio worked out at 58 in [3] and 119 in [8]. The same compound showed an inhibition constant Ki in experiment [5] of 0.96 nM. This compound also showed an IC50 in experiment [9] of 1.8 nM.

In the case of `C=CCN(CC=C)[C@@H](Cc1ccc(O)cc1)C(=O)NC(C)(C)C(=O)NC(C)(C)C(=O)N[C@@H](Cc1ccccc1)C(=O)N[C@@H](CC(C)C)C(=O)O` ({Tyr(Nα,Nα-allyl2)}-[Aib][Aib]FL-OH), the Ke in experiment [1] worked out at 42 nM; in experiment [2] it was 7.85 nM; in [7], 339 nM. Besides, the Selectivity ratio came to 5.4 in experiment [3] and 43 in experiment [8]. In experiment [10], this compound gave a Ki of 19.1 nM.

Usually Ki stands for the equilibrium dissociation constant of an inhibitor or competing ligand from its target. By IC50 is commonly meant the concentration that gives 50% inhibition.
